Published values gathered from unrelated publications.
Lines come from different studies, so protocols differ.
Nuclear receptor subfamily 4 group A member 2: Nuclear receptor subfamily 4 group A member 2 (Homo sapiens, UniProt P43354)
P2RY14: P2Y purinoceptor 14 (P2RY14, Homo sapiens, UniProt Q15391)

`CCN(CC)Cc1cc(Nc2ccnc3cc(Cl)ccc23)ccc1O` gave a ΔTm of -0.09 °C (Nuclear receptor subfamily 4 group A member 2; thermal stability, DSF; 100 µM).
For `C1=C/COCc2cc(ccc2OCCN2CCCC2)Nc2nccc(n2)-c2cccc(c2)COC/1`, the remaining binding was 100% (Mitogen-activated protein kinase kinase kinase 1 (MAP3K1, Homo sapiens, UniProt Q13233); binding; 0.1 µM).
With `CCCCC(=O)Nc1ccc(-c2ccc3ncn(CCC)c(=O)c3c2)cn1` the remaining binding was 100% (Tyrosine-protein kinase JAK3, JH1 (JAK3, Homo sapiens, UniProt P52333); binding, competition with immobilised ligand; 0.5 µM).
`COc1ccc(OCC(=O)N[C@@H](Cc2c[nH]c3ccccc23)C(=O)OC(C)C)cc1` has an inhibition of 85.6% (P2RY14; cAMP, antagonist; HEK293; 0.1 µM).
For `Cc1cc(O)c(-c2ccc([C@@H](C)CN(C)C)cc2)c2c1[nH]c(=O)c1sccc12`, the inhibition was 9.25% (Eukaryotic elongation factor 2 kinase (EEF2K, Homo sapiens, UniProt O00418); enzyme activity, inhibitor; 0.1 µM).
`CC(C)OC(=O)[C@H](Cc1c[nH]c2ccccc12)NC(=O)COc1ccccc1` has an inhibition of 79.3% (P2RY14; cAMP, antagonist; HEK293; 0.1 µM).
`C#Cc1cc(-c2cc(Nc3nc(N[C@@H](C)c4ccc(F)cn4)ncc3Cl)n[nH]2)ccc1C=O` gave an inhibition of 8.79% (Ribosomal protein S6 kinase alpha-4 (RPS6KA4, Homo sapiens, UniProt O75676); enzyme activity, inhibitor; 0.2 µM).
`Cc1onc(-c2ccccc2)c1-c1ccc(S(N)(=O)=O)cc1` has a ΔTm of -1 °C (Nuclear receptor subfamily 4 group A member 2; thermal stability, DSF; 100 µM).
`CC(C)OC(=O)[C@H](Cc1c[nH]c2ccccc12)NC(=O)c1ccc2c(c1)OCO2` has an inhibition of 10.7% (P2RY14; cAMP, antagonist; HEK293; 0.1 µM).
With `COc1ccc2oc(-c3ccc4nc(N)oc4c3)c/c(=N\c3ccccc3NC(=O)CCN)c2c1` the remaining binding was 93% (Tyrosine-protein kinase JAK3 (JAK3, Homo sapiens, UniProt P52333); binding; 1 µM).
For `O=C(N[C@@H](Cc1c[nH]c2ccccc12)C(=O)O)c1cscn1`, the inhibition was 60.5% (P2RY14; cAMP, antagonist; HEK293; 0.1 µM).
For `NC/C(=C\F)COc1cccc(Cn2c(=S)[nH]c(=O)c3[nH]cnc32)c1`, the remaining activity was 41.3% (Eosinophil peroxidase (Homo sapiens, UniProt P11678); enzyme activity, inhibitor; 15 µM).
